These results are taken from ChEMBL document CHEMBL1157714, “Synthesis, anti-HIV and anti-oxidant activities of caffeoyl 5,6-anhydroquinic acid derivatives” (Bioorg Med Chem, 2010).

The IC50 is the concentration needed to halve the response being measured. What is called EC50 is the concentration that produces a half-maximal response.

Data set [1] is described as follows: Antioxidant activity assessed as SOD-like activity by WST1 assay. The format is functional. In outline:
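SOD Assay Kit-WST in 96-well plates. Compound in DMSO was mixed with WST working solution, and the reaction was started with xanthine oxidase. After 20 min at 37 °C, absorbance was read at 450 nm. Inhibition % was corrected with three blanks (DMSO, no enzyme, DMSO plus buffer). Four concentrations were tested, and IC50 was taken from the inhibition-concentration plot.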
(In general: Tetrazolium assays rely on reduction of a dye to a coloured formazan, in cell work by metabolically active cells.)

Data set [2] has as its system Radical scavenging activity. Nature of the data set: Antioxidant activity assessed as DPPH radical scavenging activity. The format is functional. A digest of the protocol: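 Each well held 10 µl compound in DMSO plus 190 µl of 0.1 mM DPPH in ethanol. After 20 min at rt, absorbance was read at 540 nm. Effective rate % was computed, each compound was tested at 4 concentrations, and EC50 was derived from a plot of effective rate % against concentration.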

For data set [3], the system named is MT4. Briefly: Cytotoxicity against human MT4 cells after 5 days. The format is cell-based. The following applies: mt4, 120 h. A digest of the protocol:
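Over a 5-day culture in RPMI-1640 with graded compound concentrations, MT-4 cell growth was checked by optical microscopy. The cytotoxic concentration (CC) was the concentration that reduced MT-4 viability.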

Data set [4] concerns Human immunodeficiency virus 1. Briefly: Antiviral activity against HIV1 3B infected in human MT4 cells after 5 days. The format is functional. A digest of the protocol:
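MT-4 cells were infected 1 h with HIV-1 (HTLV-IIIB) at TCID50 0.001/cell, resuspended at 1 × 10⁵ cells/ml in RPMI-1640, and cultured 5 days with graded compound concentrations. Infected and uninfected controls had no compound. On day 5, the concentration fully preventing the virus-induced cytopathic effect was read by optical microscopy.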

Each structure is given as a SMILES string. ≈ marks a conversion by molar mass, not a printed value.

For `O=C(/C=C/c1ccc(O)c(O)c1)O[C@@H]1C[C@](O)(C(=O)O)C=C[C@H]1O`, in data set [1], the 50% inhibitory concentration (IC50) stood at 0.5 µg/mL (≈ 1.49 µM). Also, in data set [2], the EC50 came out at 16 µg/mL (≈ 47.6 µM). The CC100 in data set [3] is over 25 µg/mL.

Take `CCCC1(CCC)OC(=O)[C@]2(C[C@@H](O)[C@H](O)[C@H](OC(=O)/C=C/c3ccc(O)c(O)c3)C2)O1`: the IC50 in data set [1] was found to be 2 µg/mL (≈ 4.44 µM). In data set [2], the EC50 came out at 30 µg/mL (≈ 66.6 µM). The same compound yielded a CC100 in data set [3] of over 25 µg/mL.

Turning to `COC(=O)[C@@]1(O)C[C@@H](O)[C@H](O)[C@H](OC(=O)/C=C/c2ccc(O)c(O)c2)C1`, the IC50 in data set [1] worked out at 1.4 µg/mL (≈ 3.8 µM). In data set [2], the EC50 stood at 20 µg/mL (≈ 54.3 µM). Moreover, the CC100 in data set [3] was over 25 µg/mL.

In the case of `CC[C@@H]1OC(=O)[C@]2(C[C@@H](O)[C@H](O)[C@H](OC(=O)/C=C/c3ccc(O)c(O)c3)C2)O1`, the IC50 in data set [1] was determined as 1 µg/mL (≈ 2.54 µM). Besides, in data set [2], the concentration giving a half-maximal response (EC50) came out at 19 µg/mL (≈ 48.2 µM). The compound also gave a CC100 in data set [3] of over 12.5 µg/mL.

With `CC1(C)OC(=O)[C@]2(C[C@@H](O)[C@H](O)[C@H](OC(=O)/C=C/c3ccc(O)c(O)c3)C2)O1`, the IC100 in data set [4] turned out to be 25 µg/mL. In addition, the concentration for half-maximal inhibition (IC50) in data set [1] is 1.6 µg/mL (≈ 4.06 µM). In addition, in data set [2], the EC50 was determined as 8 µg/mL (≈ 20.3 µM). In data set [3], this compound had a CC100 of over 50 µg/mL.

With `CCC1(CC)OC(=O)[C@]2(C[C@@H](O)[C@H](O)[C@H](OC(=O)/C=C/c3ccc(O)c(O)c3)C2)O1`, in data set [1], the IC50 stood at 2 µg/mL (≈ 4.73 µM). The EC50 in data set [2] amounted to 29 µg/mL (≈ 68.7 µM). For the same compound, the CC100 in data set [3] is over 25 µg/mL.

As to `CC(=O)Oc1ccc(/C=C/C(=O)O[C@@H]2C=C[C@@]3(C[C@H]2O)OC(C)(C)OC3=O)cc1OC(C)=O`, the 50% inhibitory concentration (IC50) in data set [1] worked out at 2.9 µg/mL (≈ 6.3 µM). Besides, the EC50 in data set [2] was over 50 µg/mL.

`O=C(/C=C/c1ccc(O)c(O)c1)O[C@@H]1C=C[C@@](O)(C(=O)O)C[C@H]1OC(=O)/C=C/c1ccc(O)c(O)c1`: in data set [4], the IC100 is 6.25 µg/mL. Besides, the IC50 in data set [1] came out at 1.9 µg/mL (≈ 3.81 µM). In addition, the EC50 in data set [2] was 11 µg/mL (≈ 22.1 µM). For the same compound, the CC100 in data set [3] is over 25 µg/mL.

`CC1(C)OC(=O)[C@@]2(C=C[C@@H](O)[C@H](OC(=O)/C=C/c3ccc(O)c(O)c3)C2)O1` gave an IC100 in data set [4] of 50 µg/mL. The IC50 in data set [1] was 1.5 µg/mL (≈ 3.99 µM). The EC50 in data set [2] was 20 µg/mL (≈ 53.1 µM). For the same compound, in data set [3], the CC100 is over 100 µg/mL.

`CC(=O)Oc1ccc(/C=C/C(=O)O[C@@H]2C=C[C@@]3(C[C@H]2OC(=O)/C=C/c2ccc(OC(C)=O)c(OC(C)=O)c2)OC(C)(C)OC3=O)cc1OC(C)=O`: the concentration for half-maximal inhibition (IC50) in data set [1] worked out at 6.3 µg/mL (≈ 8.92 µM). The EC50 in data set [2] was over 50 µg/mL. Further, the CC100 in data set [3] is over 6.25 µg/mL.

Regarding `CC[C@H]1OC(=O)[C@]2(C[C@@H](O)[C@H](O)[C@H](OC(=O)/C=C/c3ccc(O)c(O)c3)C2)O1`, in data set [1], the concentration for half-maximal inhibition (IC50) was 1.1 µg/mL (≈ 2.79 µM). The EC50 in data set [2] is 20 µg/mL (≈ 50.7 µM). Moreover, in data set [3], the CC100 was over 12.5 µg/mL.

In the case of `O=C(/C=C/c1ccc(O)c(O)c1)O[C@@H]1C[C@](O)(C(=O)O)C[C@@H](OC(=O)/C=C/c2ccc(O)c(O)c2)[C@H]1O`, the IC100 in data set [4] was found to be 12.5 µg/mL. Also, the IC50 in data set [1] was 2.3 µg/mL (≈ 4.45 µM). Also, the EC50 in data set [2] was found to be 16 µg/mL (≈ 31 µM). The compound also showed a CC100 in data set [3] of over 50 µg/mL.

The compound `CC(=O)Oc1ccc(/C=C/C(=O)O[C@@H]2C[C@]3(C=C[C@H]2O)OC(C)(C)OC3=O)cc1OC(C)=O` registered an IC100 in data set [4] of 50 µg/mL. Further, the 50% inhibitory concentration (IC50) in data set [1] came to 1.8 µg/mL (≈ 3.91 µM). For the same compound, the EC50 in data set [2] was over 50 µg/mL. Further, the CC100 in data set [3] was over 100 µg/mL.

`CC1(C)O[C@H]2C=C[C@@]3(C[C@H]2O1)OC(C)(C)OC3=O`: the IC50 in data set [1] came out at 90 µg/mL (≈ 354 µM). Also, the EC50 in data set [2] was over 50 µg/mL. In data set [3], this compound had a CC100 of over 100 µg/mL.

As for `CCCCCC1(CCCCC)OC(=O)[C@]2(C[C@@H](O)[C@H](O)[C@H](OC(=O)/C=C/c3ccc(O)c(O)c3)C2)O1`, the IC50 in data set [1] was 2.9 µg/mL (≈ 5.72 µM). The EC50 in data set [2] is 28 µg/mL (≈ 55.3 µM). In addition, in data set [3], the CC100 was over 12.5 µg/mL.

Turning to `CC1(C)OC(=O)[C@@]2(C=C[C@@H](OC(=O)/C=C/c3ccc(O)c(O)c3)[C@H](O)C2)O1`, the IC100 in data set [4] came to 50 µg/mL. Moreover, in data set [1], the IC50 was determined as 1.3 µg/mL (≈ 3.45 µM). In addition, the EC50 in data set [2] amounted to 18 µg/mL (≈ 47.8 µM). Also, the CC100 in data set [3] is over 100 µg/mL.

Take `O=C(/C=C/c1ccc(O)c(O)c1)O[C@@H]1C[C@@](O)(C(=O)O)C[C@@H](O)[C@@H]1O`: in data set [1], the IC50 is 1.5 µg/mL (≈ 4.23 µM). In data set [2], the EC50 was 17 µg/mL (≈ 48 µM).

Consider `CC1(C)O[C@H]2[C@H](O)C[C@@]3(C[C@H]2O1)OC(C)(C)OC3=O` [QUINIC ACID BISACETONIDE], for which the IC50 in data set [1] was over 100 µg/mL. Besides, the EC50 in data set [2] is over 50 µg/mL. For the same compound, the CC100 in data set [3] is over 100 µg/mL.

Turning to `CC1(C)OC(=O)[C@@]2(C=C[C@@H](O)[C@H](O)C2)O1`, the 50% inhibitory concentration (IC50) in data set [1] is over 100 µg/mL. Also, the EC50 in data set [2] is over 50 µg/mL. Moreover, the CC100 in data set [3] is over 100 µg/mL.

Turning to `O=C(/C=C/c1ccc(O)c(O)c1)O[C@@H]1C=C[C@@](O)(C(=O)O)C[C@H]1O`, the 50% inhibitory concentration (IC50) in data set [1] turned out to be 0.7 µg/mL (≈ 2.08 µM). The EC50 in data set [2] came out at 15 µg/mL (≈ 44.6 µM). The same compound came in with a CC100 in data set [3] of over 25 µg/mL.

With `CCCCC1(CCCC)OC(=O)[C@]2(C[C@@H](O)[C@H](O)[C@H](OC(=O)/C=C/c3ccc(O)c(O)c3)C2)O1`, the IC50 in data set [1] amounted to 2 µg/mL (≈ 4.18 µM). The EC50 in data set [2] came out at 22 µg/mL (≈ 46 µM). For the same compound, the CC100 in data set [3] was over 25 µg/mL.

Consider `CC1(C)OC(=O)[C@@]2(C=C[C@@H](OC(=O)/C=C/c3ccc(O)c(O)c3)[C@H](OC(=O)/C=C/c3ccc(O)c(O)c3)C2)O1`, for which the IC50 in data set [1] was determined as 2 µg/mL (≈ 3.71 µM). Also, the EC50 in data set [2] is 20 µg/mL (≈ 37.1 µM). In data set [3], this compound had a CC100 of over 25 µg/mL.
